In ChEMBL document CHEMBL4354800, “Amphiphilic nebramine-based hybrids Rescue legacy antibiotics from intrinsic resistance in multidrug-resistant Gram-negative bacilli” (Eur J Med Chem, 2019):

Experiments:
Escherichia coli [1] = test: Synergistic antibacterial activity against Escherichia coli ATCC 25922 assessed as fractional inhibitory concentration index in presence of rifampicin incubated for 18 hrs by broth dilution method; type: functional
Outline: (§1)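 Checkerboard titration of the adjuvant against the antibiotic, run under the CLSI microdilution conditions (MHB, 5 × 10^5 CFU/mL, 18 h, 37 °C). Each agent's FIC is its MIC in combination divided by its MIC alone; FICI is the sum of the two FICs. FICI ≤0.5 was read as synergy, >0.5–4.0 as no interaction, and >4.0 as antagonism.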

Escherichia coli [2] = test: Synergistic antibacterial activity against Escherichia coli 94474 assessed as fractional inhibitory concentration index in presence of rifampicin incubated for 18 hrs by broth dilution method; type: functional; outline: as §1
[3] = Hemolytic activity against porcine erythrocytes assessed as hemoglobin release at 512 ug/ml incubated for 1 hr by spectrophotometric analysis relative to control; type: ADME, cell-based, Sus scrofa, Erythrocyte; details: pig, read-out: Activity
Outline: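 Porcine erythrocytes were washed three times in PBS and used at 3 × 10^8 cells/mL final. Compounds were serially diluted in PBS at twice the final concentration, mixed with an equal volume of cells, and incubated 1 h at 37 °C. After centrifugation (1000 g, 4 °C, 10 min), hemoglobin in the supernatant was read at 570 nm. Percent hemolysis was scaled between PBS (0%) and 0.1% Triton X-100 (100%).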

Pseudomonas aeruginosa [4] = test: Antimicrobial activity against XDR Pseudomonas aeruginosa isolate PA264 infected in Galleria mellonella larvae assessed as survival rate at 75 mg/kg co-administered with 75 mg/kg rifampicin at 2 hrs post-inoculation measured after 18 hrs relative to control; type: functional
Outline: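 G. mellonella larvae were injected with ~5 CFU of P. aeruginosa PA264 (10 µL of 5 × 10^2 CFU/mL in PBS) and held 2 h at 37 °C. A single 10 µL injection followed: monotherapy or rifampicin + compound (25+25, 50+50 or 75+75 mg/kg), with PBS as control. Larvae kept at 37 °C were scored every 6 h to 24 h; dead = no response to touch. n = 30 (two runs of 15); Kaplan-Meier.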

Enterobacter cloacae [5] = test: Potentiation of rifampicin-induced antibacterial activity against Enterobacter cloacae 117029 assessed as fold reduction in rifampicin MIC at 4.1 uM incubated for 18 hrs by broth dilution method; type: functional
Outline: (§2)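 Antibiotic MIC determined by CLSI broth microdilution (MHB, 5 × 10^5 CFU/mL, 18 h, 37 °C), once alone and once with a fixed concentration of the adjuvant. Potentiation is the ratio of the antibiotic MIC alone to its MIC in the presence of the adjuvant.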

Klebsiella pneumoniae = test: Potentiation of minocycline-induced antibacterial activity against Klebsiella pneumoniae 116381 assessed as fold reduction in minocycline MIC at 7.5 uM incubated for 18 hrs by broth dilution method; type: functional; outline: as §2
Pseudomonas aeruginosa [6] = test: Synergistic antibacterial activity against MDR/XDR Pseudomonas aeruginosa isolate PA264-104354 harboring GyrA T83I mutant assessed as fractional inhibitory concentration index in presence of moxifloxacin incubated for 18 hrs by broth microdilution method; type: functional
Outline: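 Checkerboard synergy assay. Antibiotic and adjuvant in twofold dilutions in Mueller-Hinton broth. Inoculum 5 × 10^5 CFU/mL from a 0.5 McFarland suspension, 18 h at 37 °C, MIC read by turbidity and confirmed at 590 nm. FIC = MIC in combination / MIC alone for each agent, FICI = sum. Interpreted as ≤0.5 synergy, 0.5–4 no interaction, >4 antagonism.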

Pseudomonas aeruginosa [7] = test: Potentiation of minocycline-induced antimicrobial activity against MDR/XDR Pseudomonas aeruginosa isolate PA259-96918 harboring GyrA Thr83Ile mutant assessed as minocycline MIC50 incubated for 18 hrs by broth microdilution method (reference value: 16 microg/ml); type: functional; details: isolate PA259-96918, 18 h
Acinetobacter baumannii [8] = test: Antimicrobial activity against multidrug-resistant Acinetobacter baumannii AB027 incubated for 18 hrs by broth dilution method; type: functional; details: AB027, 18 h
Outline: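 Broth microdilution per CLSI: overnight cultures set to 0.5 McFarland in saline, diluted 1:50 in Mueller-Hinton broth to a final 5 × 10^5 CFU/mL, added to 2-fold serial dilutions, incubated 18 h at 37 °C; MIC is the lowest concentration without visible turbidity, confirmed at 590 nm.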

Acinetobacter baumannii [9] = test: Synergistic antibacterial activity against multidrug-resistant Acinetobacter baumannii AB027 assessed as fractional inhibitory concentration index in presence of minocycline incubated for 18 hrs by broth dilution method; type: functional
Enterobacter cloacae [10] = test: Potentiation of rifampicin-induced antibacterial activity against Enterobacter cloacae 117029 assessed as fold reduction in rifampicin MIC at 7.5 uM incubated for 18 hrs by broth dilution method; type: functional; outline: as §2
Pseudomonas aeruginosa [11] = test: Potentiation of minocycline-induced bactericidal activity in Pseudomonas aeruginosa PAO1 at 0.5 times MIC incubated for 24 hrs in presence of 4 ug/ml minocycline by time kill curve assay relative to control; type: functional
Outline: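 Time-kill. An overnight PAO1 culture was adjusted to 0.5 McFarland in saline and diluted 1:50 in LB. Cells were exposed to the adjuvant at ½× MIC plus fixed minocycline for 24 h at 37 °C. Aliquots taken at intervals were serially diluted in PBS and plated on LB agar; colonies were counted after 20 h at 37 °C. Controls were untreated cells and colistin at 4× MIC.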

Pseudomonas aeruginosa [12] = test: Potentiation of minocycline-induced antimicrobial activity against MDR/XDR Pseudomonas aeruginosa isolate PA260-97103 harboring GyrA Thr83Ile mutant assessed as minocycline MIC80 incubated for 18 hrs by broth microdilution method (reference value: 32 microg/ml); type: functional; details: isolate PA260-97103, 18 h
Pseudomonas aeruginosa [13] = test: Potentiation of moxifloxacin-induced antibacterial activity against wild type Pseudomonas aeruginosa PAO1 assessed as fold reduction in moxifloxacin MIC at 9 uM incubated for 18 hrs by broth microdilution method; type: functional; outline: as §2
Pseudomonas aeruginosa [14] = test: Potentiation of moxifloxacin-induced antibacterial activity against MDR/XDR Pseudomonas aeruginosa isolate 91433 devoid of GyrA T83I mutant assessed as fold reduction in moxifloxacin MIC at 9 uM incubated for 18 hrs by broth microdilution method; type: functional
Outline: (§3)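 CLSI broth microdilution. Overnight cultures were set to 0.5 McFarland in saline, diluted 1:50 in Mueller-Hinton broth to a final 5 × 10^5 CFU/mL, and incubated 18 h at 37 °C against 2-fold antibiotic dilutions. A fixed adjuvant level was present throughout. MIC = lowest concentration with no visible turbidity, confirmed at 590 nm. Potentiation = fold drop in antibiotic MIC versus antibiotic alone.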

Pseudomonas aeruginosa [15] = test: Potentiation of rifampicin-induced antibacterial activity against MDR/XDR Pseudomonas aeruginosa isolate 101885 harboring GyrA T83I mutant assessed as fold reduction in rifampicin MIC at 9 uM incubated for 18 hrs by broth microdilution method; type: functional; outline: as §3
Pseudomonas aeruginosa [16] = test: Potentiation of rifampicin-induced antibacterial activity against MDR/XDR Pseudomonas aeruginosa isolate 91433 devoid of GyrA T83I mutant assessed as fold reduction in rifampicin MIC at 9 uM incubated for 18 hrs by broth microdilution method; type: functional; outline: as §3

Cl.Cl.Cl.Cl.Cl.NC[C@H]1O[C@H](O[C@H]2[C@H](OCCCCCCCCCCCCN3CCN(c4cc5c(cc4F)c(=O)c(C(=O)O)cn5C4CC4)CC3)[C@@H](O)[C@H](N)C[C@@H]2N)[C@H](N)C[C@@H]1O
fractional inhibitory concentration index (FICI) (Escherichia coli [1]): 0.133
fractional inhibitory concentration index (FICI) (Escherichia coli [2]): 0.004 - 0.035
hemolysis at 1 h, 512 ug/ml [3]: < 10%
survival at 75 mg/kg (Pseudomonas aeruginosa [4]): 87%
fold change (FC) (Enterobacter cloacae [5]): >=256

COc1c(N2C[C@@H]3CCCN(CCCCCCCCCCCCO[C@@H]4[C@@H](O)[C@H](N)C[C@H](N)[C@H]4O[C@H]4O[C@H](CN)[C@@H](O)C[C@H]4N)[C@@H]3C2)c(F)cc2c(=O)c(C(=O)O)cn(C3CC3)c12.Cl.Cl.Cl.Cl.Cl
fold change (FC) (Klebsiella pneumoniae): 16
fractional inhibitory concentration index (FICI) (Pseudomonas aeruginosa [6]): 0.09
MIC50 (Pseudomonas aeruginosa [7]): 0.5 µg/mL
MIC (Acinetobacter baumannii [8]): > 256 µg/mL
fractional inhibitory concentration index (FICI) (Acinetobacter baumannii [9]): >1
fold change (FC) (Enterobacter cloacae [10]): >=128
Activity (Pseudomonas aeruginosa [11]): 100%
MIC80 (Pseudomonas aeruginosa [12]): 1 µg/mL

Cl.Cl.Cl.Cl.Cl.Cl.NC[C@H]1O[C@H](O[C@H]2[C@H](OCCCCCCCCCCN3CCN(Cc4cccc5ccccc45)CC3)[C@@H](O)[C@H](N)C[C@@H]2N)[C@H](N)C[C@@H]1O
fold change (FC) (Pseudomonas aeruginosa [13]): 32
fold change (FC) (Pseudomonas aeruginosa [14]): 8
fold change (FC) (Pseudomonas aeruginosa [15]): 128
fold change (FC) (Pseudomonas aeruginosa [16]): 4
